Experimental data from PMC5417661 (Drug Design, Development and Therapy, 2017).

Key:
[1] = tested on: A2780/Adr (drug resistant); experiment: Fluorometric microculture cytotoxicity assay; type: cell-based, human; details: for IC50 ratio (resistant vs sensitive cells): A2780/Adr vs A2780; for IC50: 72 h, A2780/Adr (drug resistant) ovarian carcinoma
Summary of the method: (§1)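 FMCA with cells seeded into plates pre-loaded with compound and stored at −20°C or −80°C. Seeding was 1,000–2,500 (384-well) or 5,000–10,000 (96-well) cells/well. Culture media: RPMI 1640 for CCRF-CEM, A2780, A2780/Adr, BXPC-3, U-937 and RPMI 8226; McCoy's for HT29 and HCT116. After 72 h, plates were washed and given fluorescein diacetate buffer for 45 min, then fluorescence was read. Survival index = (treated − blank)/(control − blank); IC50 taken from curves.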

[2] = tested on: cocultures of endothelial colony forming cells (ECFCs) and adipocyte derived stem cells (ADSCs); experiment: Vascular tube formation assay, disruption of established cords; type: cell-based, human
Summary of the method: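 Cocultures of GFP-labelled endothelial colony forming cells and adipocyte-derived stem cells were stimulated with VEGF (20 ng/mL) to form cords. Compounds were added to the established cords at 96 h. Images were taken every 6 h and scored for relative cord length and branch points. pIC50 came from a four-parameter logistic fit of area-under-curve data between 96 and 186 h.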

bovine tubulin protein = experiment: In vitro tubulin polymerization assay; type: biochemical; details: cell-free, 60 min
Summary of the method: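 Commercial kit using bovine tubulin, cell-free. The test compound was tested at 1.0–10 µM. Vincristine and paclitaxel at 3.0 µM served as inhibition and stabilization controls. Compounds were dissolved in DMSO and diluted in sterile water to at most 0.1% DMSO, which was the solvent control. Polymerization was followed by a fluorescent reporter incorporated into microtubules and read continuously at 360/450 nm for 60 min.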

[3] = tested on: developing blood vessels of chick embryo; experiment: Ex ovo chicken embryo chorioallantoic membrane; type: in vivo; details: for effect on blood vessel growth and integrity: 10 nM, vs DMSO vehicle; for growth of the blood vessels (change in relative surface area) / vascular integrity (discontinuity of the vessels): 50 nM, 24 and 48 h posttreatment, vs controls
Summary of the method: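 Fertilized eggs incubated at 37.5°C and 60% humidity, then opened into 10 cm dishes on day 4. Two days later a 5 mm filter paper carrying test compound (10, 50, 200 nM), reference vascular disrupting agent or DMSO was laid on the CAM between two main vessels. Eggs were incubated 2 more days and photographed at 0, 24 and 48 h. Read-outs: relative surface area of vessels touching the paper, and disruption index (intact segments >10 mm).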

OvCar-8 cells = experiment: Time-lapse mitotic index and cell death index in OC cell lines; type: cell-based, human; details: OvCar-8, 12.5 nM
Summary of the method: (§2)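 Ovarian OvCar-8, OvCar-4 and CaOv-3 cells were time-lapse filmed for 3 days, starting immediately after adding 12.5 nM test compound, 12.5 nM paclitaxel or vehicle alone. Mitotic index and cell death index were scored from the films at 12, 24, 48 and 72 h.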

[4] = Plasma levels in the maximal tolerated dose study; type: in vivo, NMRI nu/nu female mice
Summary of the method: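 In the maximal tolerated dose study, female NMRI nu/nu mice received test compound PO at 10, 20 or 40 mg/kg. Plasma concentrations were measured 1 and 4 h after dosing.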

HCT116 cells = experiment: Live cell microscopy; type: cell-based, human; details: HCT116, 50 nM, 30 cells
Summary of the method: (§3)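 HCT116, HCT8 and MCF10A cells were given 50 nM test compound or a reference tubulin agent and imaged on an IncuCyte immediately and for 3 days, at 1 h intervals, in three replicates. Growth curves used mean confluence from six images per time point. Mitotic duration and mitotic fate were scored from time-lapse films: 10 cells per well, 30 cells per condition.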

OvCar-4 cells = experiment: Time-lapse mitotic index and cell death index in OC cell lines; type: cell-based, human
[5] = tested on: HCT116, HCT8 and MCF10A cells; type: cell-based, human
Summary of the method: as §3

MCF10A cells = experiment: Live cell microscopy; type: cell-based, human; details: 50 nM, 30 cells
Summary of the method: as §3

[6] = tested on: cocultures of endothelial colony forming cells (ECFCs) and adipocyte derived stem cells (ADSCs); experiment: Vascular tube formation assay, neoangiogenic; type: cell-based, human; details: 4.6 nM–10 µM, VEGF 20 ng/mL coapplied on day 0
Summary of the method: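 Cocultures of GFP-labelled endothelial colony forming cells and adipocyte-derived stem cells (StemKit). Compounds were co-applied with VEGF (20 ng/mL) on day 0 to follow cord formation. Fluorescent and phase-contrast images (10×) were taken every 6 h for up to 8 days. Cord length (mm/mm2) and branch points were analysed from 3–6 separate samples per condition.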

A2780 xenograft = experiment: Human OC cell xenograft study; type: in vivo, NMRI nu/nu female nude mice
Caco-2 cell monolayers = experiment: Caco-2 permeability assay; type: in vitro ADME, human
Summary of the method: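 Caco-2 monolayers grown to confluence on collagen-coated polycarbonate transwell membranes. Buffer was HBSS with 10 mM HEPES and 15 mM glucose, pH 7.4; the receiver side also held 1% BSA. 5 μM test compound was dosed apically (A-to-B) or basolaterally (B-to-A) at 37°C, 5% CO2. Donor and receiver were sampled at 120 min, in duplicate. Co-applied Lucifer yellow checked integrity. High permeability: Papp A-to-B ≥1.0×10−6 cm/s.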

[7] = tested on: panel of eight cancer cell lines; experiment: FMCA, range over the panel of cancer cell lines; type: cell-based, human; details: read-out: IC50, range over cell lines
Summary of the method: as §1

CaOv-3 cells = experiment: Time-lapse mitotic index and cell death index in OC cell lines; type: cell-based, human; details: CaOv-3, 12.5 nM
Summary of the method: as §2

HCT8 cells = experiment: Live cell microscopy; type: cell-based, human; details: HCT8, 50 nM, 30 cells
Summary of the method: as §3

CCC[C@H](Nc1nc(-c2ccc(NC(=O)NCC)c(OC)c2)ncc1C)c1cccnc1 [CYT997, lexibulin]
IC50 ratio (resistant vs sensitive cells) [1]: 3.35
IC50 ([1]; Homo sapiens, A2780 ADR): 183 nM

Cc1ccc(C(=O)Nc2ccc(S(=O)(=O)O)c3cc(S(=O)(=O)O)cc(S(=O)(=O)O)c23)cc1NC(=O)c1cccc(NC(=O)Nc2cccc(C(=O)Nc3cc(C(=O)Nc4ccc(S(=O)(=O)O)c5cc(S(=O)(=O)O)cc(S(=O)(=O)O)c45)ccc3C)c2)c1 [suramin, reference compound]
effect on established cords ([2]; 100 µM, added at t=96 h): complete regression of established cords

CC(=O)O[C@H]1C(=O)[C@@]2(C)[C@H]([C@H](OC(=O)c3ccccc3)[C@]3(O)C[C@H](OC(=O)[C@H](O)[C@@H](NC(=O)c4ccccc4)c4ccccc4)C(C)=C1C3(C)C)[C@]1(OC(C)=O)CO[C@@H]1C[C@@H]2O [PTX, paclitaxel]
IC50 ratio (resistant vs sensitive cells) [1]: 3,115
IC50 ([1]; Homo sapiens, A2780 ADR): 810 nM
effect on tubulin polymerization (bovine tubulin protein; 3.0 µM): effective stabilizer of tubulin polymerization

CC[C@]1(O)C[C@H]2CN(CCc3c([nH]c4ccccc34)[C@@](C(=O)OC)(c3cc4c(cc3OC)N(C=O)[C@H]3[C@@](O)(C(=O)OC)[C@H](OC(C)=O)[C@]5(CC)C=CCN6CC[C@]43[C@@H]65)C2)C1 [VinC, vincristine]
IC50 ratio (resistant vs sensitive cells) [1]: 955
IC50 ([1]; Homo sapiens, A2780 ADR): 210 nM
effect on tubulin polymerization (bovine tubulin protein; 3.0 µM): suppress tubulin heterodimer polymerization

COc1ccc(/C=C\c2cc(OC)c(OC)c(OC)c2)cc1O [Combretastatin A4, reference compound]
effect on blood vessel growth and integrity [3]: ineffective
growth of the blood vessels (change in relative surface area) [3]: significantly suppressed
vascular integrity (discontinuity of the vessels) [3]: significantly suppressed

COc1ccc2[nH]cc(CCNc3nccc(Nc4cccc5c4ccn5C)n3)c2c1 [NOV202]
mitotic index (MI) (OvCar-8 cells; 12 h): 27.0%±4.0%
cell death index (CDI) (OvCar-8 cells; 24 h): 29.0%±9.0%
cell death index (CDI) (OvCar-8 cells; 48 h): 31.0%±10.5%
cell death index (CDI) (OvCar-8 cells; 72 h): 30.0%±2.3%
IC50 [1]: 2.3 nM
IC50 ratio (resistant vs sensitive cells) [1]: 0.96
plasma concentration ([4]; PO 10 mg/kg, 1 h post-dosing): 21 nM
plasma concentration ([4]; PO 10 mg/kg, 4 h post-dosing): 17 nM
plasma concentration ([4]; PO 20 mg/kg, 1 h post-dosing): 54 nM
plasma concentration ([4]; PO 20 mg/kg, 4 h post-dosing): 29 nM
plasma concentration ([4]; PO 40 mg/kg, 1 h post-dosing): 309 nM
plasma concentration ([4]; PO 40 mg/kg, 4 h post-dosing): 76 nM
average duration of mitosis (HCT116 cells): 26.2 ± 7.1 h
mitotic index (MI) (OvCar-4 cells; OvCar-4, 12.5 nM, 12 h): 24.0%±9.5%
cell death index (CDI) (OvCar-4 cells; OvCar-4, 12.5 nM, 24 h): 13.7%±1.5%
cell death index (CDI) (OvCar-4 cells; OvCar-4, 12.5 nM, 48 h): 16.3%±2.1%
cell death index (CDI) (OvCar-4 cells; OvCar-4, 12.5 nM, 72 h): 12.0%±1.0%
cell death index (CDI) (OvCar-4 cells; OvCar-4, 50 nM, 24 h): 28.7%±6.8%
cell death index (CDI) (OvCar-4 cells; OvCar-4, 50 nM, 48 h): 48.3%±10.7%
cell death index (CDI) (OvCar-4 cells; OvCar-4, 50 nM, 72 h): 59.3%±13.2%
cell population growth (cell confluency) ([5]; 50 nM, filmed for 3 days): strong growth suppression
effect on interphase and mitotic microtubule networks ([5]; 15–50 nM, data not shown): markedly disrupted or completely wiped out
average duration of mitosis (MCF10A cells): 16.4 ± 5.2 h
VEGF-induced cord (tube) formation [6]: completely inhibit tube formation
effect on tumor volume (A2780 xenograft; PO 40 mg/kg, 5 days on/2 days off, comparable to paclitaxel 24 mg/kg IV): clear antitumor effect
tolerability by body weight measurements (A2780 xenograft; PO 10, 20, 40 mg/kg during the treatment): well tolerated
Efflux ratio (Caco-2 cell monolayers; bi-directional Caco-2): 1.0
Efflux substrate (Caco-2 cell monolayers; significant efflux: efflux ratio >3.0 and Papp B-to-A ≥1.0×10^−6 cm/s): no significant efflux
IC50 [7]: 2.3 to 12 nM
pIC50, disruption of VEGF stimulated established cords ([2]; four-parameter logistic fit of AUC between 96 and 186 h, VEGF 20 ng/mL): 8.3
effect on blood vessel growth and integrity [3]: ineffective
growth of the blood vessels (change in relative surface area) [3]: significantly suppressed
vascular integrity (discontinuity of the vessels) [3]: significantly suppressed
mitotic index (MI) (CaOv-3 cells; 12 h): 12.7%±2.5%
cell death index (CDI) (CaOv-3 cells; 24 h): 46.0%±1.7%
cell death index (CDI) (CaOv-3 cells; 48 h): 68.7%±4.2%
cell death index (CDI) (CaOv-3 cells; 72 h): 77.0%±4.6%
average duration of mitosis (HCT8 cells): 11.8 ± 3.1 h
effect on tubulin polymerization (bovine tubulin protein; 1.0 µM): slowed down the rate of the polymerization, but could not suppress it
effect on tubulin polymerization (bovine tubulin protein; 3.0 µM): suppress tubulin heterodimer polymerization
effect on tubulin polymerization (bovine tubulin protein; 10 µM): block the polymerization almost completely
